# Measurements reported in ChEMBL document CHEMBL2375313, “Synthesis, in vitro antitumor evaluation and DNA-binding study of novel tetrahydroquinolines and some derived tricyclic and tetracyclic ring systems” (Eur J Med Chem, 2013).
# Assays:
# Type in all cases: functional
# NCI-H23 = assay: Cytotoxicity against human NCI-H23 cells assessed as growth inhibition at 10 uM after 48 hrs by sulphorhodamine B assay; conditions: NCI-H23, 48 h, read-out: GI
# In short: (§1)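 NCI-60 one-dose screen per the NCI Drug Evaluation Branch protocol. Cells given a single 10 µM concentration with 48 h continuous exposure. Growth estimated by sulphorhodamine B protein assay. Result expressed as percentage growth inhibition relative to untreated growth.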
# [1] = Cytotoxicity against human EKVX cells assessed as growth inhibition at 10 uM after 48 hrs by sulphorhodamine B assay; conditions: read-out: GI; in short: as §1
# SNB-19 = assay: Cytotoxicity against human SNB19 cells assessed as growth inhibition at 10 uM after 48 hrs by sulphorhodamine B assay; conditions: SNB-19, 48 h, read-out: GI; in short: as §1
# SF-295 = assay: Cytotoxicity against human SF295 cells assessed as growth inhibition at 10 uM after 48 hrs by sulphorhodamine B assay; conditions: SF-295, 48 h, read-out: GI; in short: as §1
# PC-3 = assay: Cytotoxicity against human PC3 cells assessed as growth inhibition at 10 uM after 48 hrs by sulphorhodamine B assay; conditions: PC-3, 48 h, read-out: GI; in short: as §1
# MOLT-4 = assay: Cytotoxicity against human MOLT4 cells assessed as growth inhibition at 10 uM after 48 hrs by sulphorhodamine B assay; conditions: MOLT-4, 48 h, read-out: GI; in short: as §1
# K562 = assay: Cytotoxicity against human K562 cells assessed as growth inhibition at 10 uM after 48 hrs by sulphorhodamine B assay; conditions: K562, 48 h, read-out: GI; in short: as §1
# CCRF-CEM = assay: Cytotoxicity against human CCRF-CEM cells assessed as growth inhibition at 10 uM after 48 hrs by sulphorhodamine B assay; conditions: read-out: GI; in short: as §1
# T47D = assay: Cytotoxicity against human T47D cells assessed as growth inhibition at 10 uM after 48 hrs by sulphorhodamine B assay; conditions: read-out: GI; in short: as §1
# HT-29 = assay: Cytotoxicity against human HT-29 cells assessed as growth inhibition at 10 uM after 48 hrs by sulphorhodamine B assay; conditions: HT-29, 48 h, read-out: GI; in short: as §1
# HCT-116 = assay: Cytotoxicity against human HCT116 cells assessed as growth inhibition at 10 uM after 48 hrs by sulphorhodamine B assay; conditions: HCT-116, 48 h, read-out: GI; in short: as §1
# [2] = Cytotoxicity against human breast cancer cells after 48 hrs by sulphorhodamine B assay; conditions: Cancer cell lines
# [3] = Cytotoxicity against human prostate cancer cells after 48 hrs by sulphorhodamine B assay; conditions: Cancer cell lines
# [4] = Cytotoxicity against human ovarian cancer cells after 48 hrs by sulphorhodamine B assay; conditions: Cancer cell lines
# [5] = Cytotoxicity against human renal cancer cells after 48 hrs by sulphorhodamine B assay; conditions: Cancer cell lines
# [6] = Cytotoxicity against human melanoma cells after 48 hrs by sulphorhodamine B assay; conditions: Melanoma cell
# [7] = Cytotoxicity against human CNS cancer cells after 48 hrs by sulphorhodamine B assay; conditions: Cancer cell lines
# [8] = Cytotoxicity against human colon cancer cells after 48 hrs by sulphorhodamine B assay; conditions: Cancer cell lines
# [9] = Cytotoxicity against human non-small cell lung cancer cells after 48 hrs by sulphorhodamine B assay; conditions: Cancer cell lines
# [10] = Cytotoxicity against human leukemia cells after 48 hrs by sulphorhodamine B assay; conditions: Leukemia cell
# [11] = read-out: LC50 (the source's name)
smiles,measurement,setting,value
CCSc1nc(N)c2c(-c3ccc(Cl)cc3)c3c(nc2n1)C(C)CCC3 (centres undefined),inhibition of growth at 10 µM,NCI-H23,15.3%
same,inhibition of growth at 10 µM,[1],12.3%
same,inhibition of growth at 10 µM,SNB-19,< 10%
same,inhibition of growth at 10 µM,SF-295,< 10%
same,inhibition of growth at 10 µM,PC-3,25.3%
same,inhibition of growth at 10 µM,MOLT-4,32.5%
same,inhibition of growth at 10 µM,K562,32.4%
same,inhibition of growth at 10 µM,CCRF-CEM,28.4%
same,inhibition of growth at 10 µM,T47D,39.5%
same,inhibition of growth at 10 µM,HT-29,27.7%
same,inhibition of growth at 10 µM,HCT-116,18.8%
CC1CCCc2c1nc1nc(SCC(=O)c3ccccc3)nc(N)c1c2-c1ccc(Cl)cc1 (centres undefined),inhibition of growth at 10 µM,NCI-H23,24.7%
same,inhibition of growth at 10 µM,[1],26.7%
same,GI50,[2],79.3 µM
same,TGI,[2],89.6 µM
same,CC50,[2]; [11],> 100 µM
same,GI50,[3],75.5 µM
same,LC50,[3],> 100 µM
same,TGI,[3],> 100 µM
same,GI50,[4],80.6 µM
same,TGI,[4],95.5 µM
same,CC50,[4]; [11],> 100 µM
same,GI50,[5],51.8 µM
same,LC50,[5],> 100 µM
same,TGI,[5],> 100 µM
same,GI50,[6],58 µM
same,TGI,[6],> 100 µM
same,CC50,[6]; [11],> 100 µM
same,GI50,[7],62.3 µM
same,LC50,[7],> 100 µM
same,TGI,[7],84.1 µM
same,GI50,[8],> 100 µM
same,TGI,[8],86.5 µM
same,CC50,[8]; [11],> 100 µM
same,GI50,[9],46.1 µM
same,TGI,[9],> 100 µM
same,CC50,[9]; [11],> 100 µM
same,GI50,[10],34.7 µM
same,LC50,[10],93.3 µM
same,TGI,[10],65.1 µM
same,inhibition of growth at 10 µM,SNB-19,< 10%
same,inhibition of growth at 10 µM,SF-295,23.9%
same,inhibition of growth at 10 µM,PC-3,66.8%
same,inhibition of growth at 10 µM,MOLT-4,44.6%
same,inhibition of growth at 10 µM,K562,27.7%
same,inhibition of growth at 10 µM,CCRF-CEM,60.1%
same,inhibition of growth at 10 µM,T47D,72.6%
same,inhibition of growth at 10 µM,HT-29,21.5%
same,inhibition of growth at 10 µM,HCT-116,38.4%
